Reference: ChEMBL document CHEMBL5647682, “A selective PIKfyve inhibitor blocks PtdIns(3,5)P(2) production and disrupts endomembrane transport and retroviral budding” (EMBO Rep, 2008)
Active and inactive are the calls of the source. The rule behind the calls is not given here.

Key:
NIH3T3 [1] = experiment: Inhibition of PKB phosphorylation at Ser473 residue in mouse NIH3T3 cells at 800 nM under serum starved condition; assay type: cell-based
Summary of the method: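 NIH3T3 cells, 200,000 per well, grown in DMEM/10% donor calf serum, then held 18 h in 0.1% DCS. Pretreated 15 min with vehicle (DMSO), 800 nM inhibitor, 20 nM rapamycin or 10 μM LY294002, then left unstimulated or stimulated 15 min with 10% DCS. Lysates run on 10% SDS-PAGE, PVDF immunoblot with specific antibodies.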

[2] = Effect on PtdIns3P production in [32p]pi labelled serum stimulated mouse NIH3T3 cells at 800 nM (reference value: 7685 +/- 307); assay type: functional
Summary of the method: (§1)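 Sub-confluent NIH3T3 cells in 6 cm dishes, moved to phosphate-free medium and labelled with 0.3 mCi/ml 32Pi for 1 h, then treated with or without inhibitor for 20 min. Lysis in ice-cold 1 M HCl, scraping, lipid extraction and HPLC analysis of labelled phosphoinositides.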

NIH3T3 [3] = experiment: Induction of EEA1 localization in lumenal vesicles of mouse NIH3T3 cells at 800 nM incubated for 2 hrs; assay type: functional, cell-based
Summary of the method: (§2)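 NIH3T3 cells on coverslips, untreated or given 800 nM compound for 2 h. Fixed in 4% paraformaldehyde, permeabilized in 0.2% Triton X-100, blocked in 2% BSA, then anti-EEA1 staining. Confocal single 0.4 μm optical sections, with phase image merged onto the fluorescence image.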

[4] = Inhibition of mouse type 1 alpha PtdInsP
COS-7 [5] = experiment: Induction of EGF localization in african green monkey COS7 cells at 800 nM preincubated for 2 hrs followed by EGF stimulation and measured after 60 mins; assay type: functional, cell-based; conditions: Chlorocebus aethiops, time 3.0 hrs
[6] = Effect on PtdIns(3,4)P2 production in [32p]pi labelled serum stimulated mouse NIH3T3 cells at 800 nM (reference value: 1366 +/- 44); assay type: functional; summary of the method: as §1
NIH3T3 [7] = experiment: Induction of CI-MPR localization in perinuclear vesicle of mouse NIH-3T3 at 800 nM incubated for 2 hrs; assay type: functional, cell-based
COS-7 [8] = experiment: Induction of swollen vesicle phenotype in african green monkey COS-7 cells at 800 nM incubated for 120 mins by time-lapse analysis; assay type: functional, cell-based; conditions: Chlorocebus aethiops
NIH3T3 [9] = experiment: Induction of EEA1 localization in vesicular structures of mouse NIH3T3 cells at 800 nM incubated for 2 hrs; assay type: functional, cell-based; summary of the method: as §2
[10] = Selectivity ratio of IC50 for GST-tagged Ptdlns3p P110alpha (unknown origin) to IC50 for Saccharomyces cerevisiae GST-tagged PIKfyve
[11] = Effect on PtdIns(3,5)P2 production in [32p]pi labelled serum stimulated mouse NIH3T3 cells at 800 nM (reference value: 2219 +/- 71); assay type: functional; summary of the method: as §1
Homo sapiens = organism: Homo sapiens; experiment: Inhibition of type 2 gamma PtdInsP (unknown origin) at 10 uM relative to control
MEF = experiment: Induction of swollen vesicle phenotype in MEF cells at 800 nM incubated for 120 mins by time-lapse analysis; assay type: functional, cell-based; conditions: Mus musculus
NIH3T3 [12] = experiment: Inhibition of autophagy in mouse NIH3T3 cells transfected with GFP-tagged LC3 assessed as accumulation of LC3 in enlarged vesicles at 800 nM after 2 hrs; assay type: functional, cell-based
Summary of the method: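 NIH3T3 cells transfected with GFP-LC3 (Lipofectamine 2000), examined 48 h post-transfection. Left untreated or treated 2 h with 800 nM compound, fixed in 4% paraformaldehyde, and GFP, phase and overlay images taken by confocal microscopy as 0.4 μm optical sections.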

[13] = Effect on PtdIns4P production in [32p]pi labelled serum stimulated mouse NIH3T3 cells at 800 nM (reference value: 212147 +/- 5485); assay type: functional; summary of the method: as §1
NIH3T3 [14] = experiment: Induction of swollen vesicle phenotype in mouse NIH3T3 cells incubated for 120 mins by time-lapse analysis; assay type: functional, cell-based; conditions: NIH3T3, 2 h
Summary of the method: (§3)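 Live imaging of NIH3T3 cells on glass-bottom dishes in phenol red-free DMEM/10% DCS at 37°C, 10% CO2. Cells given 800 nM compound and phase imaged for 120 min, frames every 10 s. Then washed, placed in drug-free medium and filmed a further 130 min.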

NIH3T3 [15] = experiment: Reversal of swollen vesicle phenotype in mouse NIH3T3 cells expressing Fab1 assessed as reduction in size of swollen vesicles at 800 nM incubated for 2 hrs by phase contrast microscopic analysis; assay type: functional, cell-based
[16] = Effect on PtdIns(4,5)P2 production in [32p]pi labelled serum stimulated mouse NIH3T3 cells at 800 nM (reference value: 487335 +/- 641); assay type: functional; summary of the method: as §1
MCF-10A = experiment: Induction of swollen vesicle phenotype in human MCF-10A cells at 800 nM incubated for 120 mins by time-lapse analysis; assay type: functional, cell-based
NIH3T3 [17] = experiment: Reversal of swollen vesicle phenotype in mouse NIH3T3 cells expressing Fab1 assessed as reduction in number of swollen vesicles at 800 nM incubated for 2 hrs by phase contrast microscopic analysis; assay type: functional; design: scale not given: the % may be the effect or the level left
NIH3T3 [18] = experiment: Induction of swollen vesicle phenotype in mouse NIH3T3 cells at 800 nM incubated for 120 mins by time-lapse analysis; assay type: functional, cell-based; summary of the method: as §3
NIH3T3 [19] = experiment: Induction of EGF localization in mouse NIH3T3 cells at 800 nM preincubated for 2 hrs followed by EGF stimulation and measured after 60 mins; assay type: functional, cell-based; conditions: time 3.0 hrs
NIH3T3 [20] = experiment: Induction of cell division in mouse NIH3T3 cells at 800 nM; assay type: functional, cell-based
NIH3T3 [21] = experiment: Inhibition of cell growth in mouse NIH3T3 cells after 7 days; assay type: functional; conditions: time 7 day
MDCK = experiment: Induction of swollen vesicle phenotype in MDCK cells at 800 nM incubated for 120 mins by time-lapse analysis; assay type: functional, cell-based; conditions: Canis lupus familiaris
[22] = Inhibition of Saccharomyces cerevisiae GST-tagged PIKfyve
[23] = target: 1-phosphatidylinositol 3-phosphate 5-kinase FAB1 (Saccharomyces cerevisiae (strain ATCC 204508 / S288c) (Baker's yeast), UniProt P34756); experiment: Inhibition of Saccharomyces cerevisiae GST-tagged Fab1 incubated for 15 mins in presence of ATP
Chain of 1-phosphatidylinositol 3-phosphate 5-kinase FAB1 (P34756 whole entry, canonical isoform): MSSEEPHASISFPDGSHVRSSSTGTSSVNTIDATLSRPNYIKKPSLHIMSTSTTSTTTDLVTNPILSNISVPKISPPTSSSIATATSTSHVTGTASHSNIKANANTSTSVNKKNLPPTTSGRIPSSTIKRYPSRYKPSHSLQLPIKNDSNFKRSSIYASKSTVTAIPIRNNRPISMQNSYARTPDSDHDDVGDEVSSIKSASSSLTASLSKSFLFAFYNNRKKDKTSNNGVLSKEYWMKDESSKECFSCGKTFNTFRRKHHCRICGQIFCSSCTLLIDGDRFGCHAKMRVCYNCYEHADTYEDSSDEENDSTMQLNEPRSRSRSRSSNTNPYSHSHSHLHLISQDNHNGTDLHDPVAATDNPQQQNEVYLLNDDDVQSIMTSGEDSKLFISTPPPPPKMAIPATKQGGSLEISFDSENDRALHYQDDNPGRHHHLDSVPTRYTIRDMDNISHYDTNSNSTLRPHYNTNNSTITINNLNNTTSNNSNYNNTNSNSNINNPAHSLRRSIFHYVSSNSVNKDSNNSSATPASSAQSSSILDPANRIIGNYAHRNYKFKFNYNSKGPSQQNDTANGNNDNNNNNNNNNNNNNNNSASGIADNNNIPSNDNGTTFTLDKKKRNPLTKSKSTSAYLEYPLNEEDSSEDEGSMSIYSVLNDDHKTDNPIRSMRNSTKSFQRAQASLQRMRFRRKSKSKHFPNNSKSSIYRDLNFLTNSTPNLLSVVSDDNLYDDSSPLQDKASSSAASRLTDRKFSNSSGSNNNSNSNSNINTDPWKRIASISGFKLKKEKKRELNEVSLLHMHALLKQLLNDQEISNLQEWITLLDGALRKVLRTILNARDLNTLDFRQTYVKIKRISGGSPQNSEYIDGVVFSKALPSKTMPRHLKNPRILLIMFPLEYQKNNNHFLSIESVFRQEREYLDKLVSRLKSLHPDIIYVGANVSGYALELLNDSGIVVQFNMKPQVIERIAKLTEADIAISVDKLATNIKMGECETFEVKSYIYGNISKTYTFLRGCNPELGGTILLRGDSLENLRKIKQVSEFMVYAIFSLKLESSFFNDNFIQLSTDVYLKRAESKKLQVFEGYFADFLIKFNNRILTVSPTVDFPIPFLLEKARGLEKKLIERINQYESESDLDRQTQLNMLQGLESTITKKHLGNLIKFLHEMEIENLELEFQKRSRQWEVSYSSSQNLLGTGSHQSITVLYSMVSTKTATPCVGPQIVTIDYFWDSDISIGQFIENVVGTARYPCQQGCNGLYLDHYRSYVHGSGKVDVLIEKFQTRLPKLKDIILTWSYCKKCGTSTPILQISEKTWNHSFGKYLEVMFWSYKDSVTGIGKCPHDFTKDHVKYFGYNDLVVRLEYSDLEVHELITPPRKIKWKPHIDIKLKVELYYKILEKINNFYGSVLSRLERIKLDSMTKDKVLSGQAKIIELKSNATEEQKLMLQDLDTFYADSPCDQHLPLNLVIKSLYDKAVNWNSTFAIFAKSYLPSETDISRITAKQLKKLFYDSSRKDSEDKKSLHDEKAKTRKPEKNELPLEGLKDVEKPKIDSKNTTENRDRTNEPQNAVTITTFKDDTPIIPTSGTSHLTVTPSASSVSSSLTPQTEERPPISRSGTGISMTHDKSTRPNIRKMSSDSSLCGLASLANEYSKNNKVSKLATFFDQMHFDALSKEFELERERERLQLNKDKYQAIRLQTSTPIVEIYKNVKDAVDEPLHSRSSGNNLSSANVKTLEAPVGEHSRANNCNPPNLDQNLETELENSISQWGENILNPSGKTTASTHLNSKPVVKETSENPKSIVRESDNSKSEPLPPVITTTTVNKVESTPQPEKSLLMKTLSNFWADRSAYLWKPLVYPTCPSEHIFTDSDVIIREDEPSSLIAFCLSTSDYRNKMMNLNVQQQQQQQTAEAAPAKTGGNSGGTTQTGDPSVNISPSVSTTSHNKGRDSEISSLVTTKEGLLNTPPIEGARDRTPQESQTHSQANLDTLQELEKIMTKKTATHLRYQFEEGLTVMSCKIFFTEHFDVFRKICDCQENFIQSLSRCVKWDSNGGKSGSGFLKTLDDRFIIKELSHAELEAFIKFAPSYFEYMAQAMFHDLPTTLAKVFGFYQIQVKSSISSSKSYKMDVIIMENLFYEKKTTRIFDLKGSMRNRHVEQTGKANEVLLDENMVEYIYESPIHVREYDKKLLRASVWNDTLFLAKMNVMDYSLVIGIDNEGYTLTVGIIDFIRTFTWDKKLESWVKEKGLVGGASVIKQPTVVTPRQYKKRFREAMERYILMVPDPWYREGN

[24] = target: Phosphatidylinositol 4,5-bisphosphate 3-kinase catalytic subunit alpha isoform (Homo sapiens, UniProt P42336); experiment: Inhibition of GST-tagged Ptdlns3p P110alpha (unknown origin) expressed in baculovirus infected insect cells incubated for 15 mins in presence of ATP
Chain of Phosphatidylinositol 4,5-bisphosphate 3-kinase catalytic subunit alpha isoform (P42336 whole entry, canonical isoform): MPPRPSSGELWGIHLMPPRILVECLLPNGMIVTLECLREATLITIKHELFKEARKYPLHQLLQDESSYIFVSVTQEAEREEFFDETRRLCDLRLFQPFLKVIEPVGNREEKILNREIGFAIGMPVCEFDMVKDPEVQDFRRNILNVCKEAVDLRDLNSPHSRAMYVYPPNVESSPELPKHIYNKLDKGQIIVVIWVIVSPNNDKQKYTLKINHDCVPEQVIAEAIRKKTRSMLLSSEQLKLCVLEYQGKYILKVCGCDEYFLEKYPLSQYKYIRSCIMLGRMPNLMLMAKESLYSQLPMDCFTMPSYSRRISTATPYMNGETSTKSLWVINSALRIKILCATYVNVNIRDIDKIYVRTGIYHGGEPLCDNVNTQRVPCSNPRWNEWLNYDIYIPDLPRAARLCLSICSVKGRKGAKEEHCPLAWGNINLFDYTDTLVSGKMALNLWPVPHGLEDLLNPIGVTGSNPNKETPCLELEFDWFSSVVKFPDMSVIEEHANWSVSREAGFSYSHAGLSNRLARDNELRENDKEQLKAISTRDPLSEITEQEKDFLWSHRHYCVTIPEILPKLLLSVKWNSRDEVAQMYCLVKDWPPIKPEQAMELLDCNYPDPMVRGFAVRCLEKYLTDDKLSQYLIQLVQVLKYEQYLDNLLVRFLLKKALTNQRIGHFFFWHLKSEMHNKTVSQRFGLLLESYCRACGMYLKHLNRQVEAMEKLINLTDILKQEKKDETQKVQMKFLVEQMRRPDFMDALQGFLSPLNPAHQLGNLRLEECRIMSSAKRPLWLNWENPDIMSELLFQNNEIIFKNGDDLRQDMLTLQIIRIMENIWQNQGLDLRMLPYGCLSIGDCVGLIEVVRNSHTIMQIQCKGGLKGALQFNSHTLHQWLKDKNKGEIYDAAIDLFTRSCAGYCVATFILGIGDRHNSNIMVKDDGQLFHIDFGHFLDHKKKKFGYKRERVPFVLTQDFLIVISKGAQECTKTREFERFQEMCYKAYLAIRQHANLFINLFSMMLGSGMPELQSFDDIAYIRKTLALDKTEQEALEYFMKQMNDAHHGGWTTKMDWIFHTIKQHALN

NIH3T3 [25] = conditions: Mus musculus, dose 800.0 nM

With `Nc1ccc(C(=O)Nc2cccc(-c3nc(N4CCOCC4)c4oc5ncccc5c4n3)c2)cn1` the inhibition (NIH3T3 [1]) was “inactive”, the Activity [2] was 7476 and the Activity (NIH3T3 [3]) was “Active”. For the same molecule, the IC50 [4] was > 2000 nM, the Activity (COS-7 [5]) was “Active” and the Activity [6] was 1319. The Activity (NIH3T3 [7]) was “Active”, the Activity (COS-7 [8]) was “Active” and the Activity (NIH3T3 [9]) was “Active”. For the same molecule, the Ratio IC50 [10] was 100, the Activity [11] was 465 and the inhibition (Homo sapiens) was “inactive”. For the same molecule, the Activity (MEF) was “Active”, the Activity (NIH3T3 [12]) was “Active” and the Activity [13] was 194539. For the same molecule, the EC50 (NIH3T3 [14]) was 400 nM, the Activity (NIH3T3 [15]) was “Active” and the Activity [16] was 393289. The Activity (MCF-10A) was “Active”, the Activity (NIH3T3 [17]) was 50% and the Activity (NIH3T3 [18]) was “Active”. The Activity (NIH3T3 [19]) was “Active”, the Activity (NIH3T3 [20]) was “inactive” and the “inhibition (INH)” value (NIH3T3 [21]) was 25%. The Activity (MDCK) was “Active”, the IC50 [22] was 33 nM and the IC50 [23] was > 5000 nM. It also gave an IC50 [24] of 3300 nM.

For `Oc1cccc(-c2nc(N3CCOCC3)c3oc4ncccc4c3n2)c1` [PI-103], the inhibition (NIH3T3 [25]) was “Active” and the IC50 [23] was > 10000 nM.
